In ChEMBL document CHEMBL4325901, “Novel multitarget-directed ligands targeting acetylcholinesterase and σ1 receptors as lead compounds for treatment of Alzheimer's disease: Synthesis, evaluation, and structural characterization of their complexes with acetylcholinesterase” (Eur J Med Chem, 2019):
Active and inactive are the calls of the source. The rule behind the calls is not given here.

Key:
[1] = molecular target: T1, 5-hydroxytryptamine receptor 4 (Homo sapiens, UniProt Q13639); assay: Displacement of [3H]-GR113808 from recombinant human 5-HT4BR expressed in membranes at 1 uM after 60 mins relative to control
T1 sequence (Q13639 whole entry): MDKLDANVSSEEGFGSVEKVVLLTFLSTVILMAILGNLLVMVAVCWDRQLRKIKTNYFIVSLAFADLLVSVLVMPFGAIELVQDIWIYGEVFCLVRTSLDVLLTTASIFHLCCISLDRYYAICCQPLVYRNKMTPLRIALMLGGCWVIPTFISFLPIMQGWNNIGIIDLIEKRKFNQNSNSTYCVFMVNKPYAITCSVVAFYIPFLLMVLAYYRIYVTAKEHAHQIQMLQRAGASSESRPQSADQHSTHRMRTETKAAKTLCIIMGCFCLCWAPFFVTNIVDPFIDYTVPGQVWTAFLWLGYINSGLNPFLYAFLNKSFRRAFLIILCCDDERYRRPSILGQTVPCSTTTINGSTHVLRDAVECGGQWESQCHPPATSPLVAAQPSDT
How it was run: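 Crude membranes from a stable recombinant cell line expressing 5-HT4B were incubated in duplicate at 25 °C for 60 min with compound at 10^-6 or 10^-8 M and 0.2 nM [3H]-GR113808 in 25 mM Tris, pH 7.4. They were filtered through polyethylenimine-presoaked GF/C filters and washed three times with ice-cold Tris. Nonspecific binding was defined with serotonin.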

Acetylcholinesterase [2] = molecular target: T2, Acetylcholinesterase (Homo sapiens, UniProt P22303); assay: Inhibition of human erythrocytes AChE using acetylthiocholine iodide as substrate preincubated for 5 mins followed by substrate addition measured at 1 min time interval for 10 mins by Ellman's method
T2 sequence (P22303 whole entry): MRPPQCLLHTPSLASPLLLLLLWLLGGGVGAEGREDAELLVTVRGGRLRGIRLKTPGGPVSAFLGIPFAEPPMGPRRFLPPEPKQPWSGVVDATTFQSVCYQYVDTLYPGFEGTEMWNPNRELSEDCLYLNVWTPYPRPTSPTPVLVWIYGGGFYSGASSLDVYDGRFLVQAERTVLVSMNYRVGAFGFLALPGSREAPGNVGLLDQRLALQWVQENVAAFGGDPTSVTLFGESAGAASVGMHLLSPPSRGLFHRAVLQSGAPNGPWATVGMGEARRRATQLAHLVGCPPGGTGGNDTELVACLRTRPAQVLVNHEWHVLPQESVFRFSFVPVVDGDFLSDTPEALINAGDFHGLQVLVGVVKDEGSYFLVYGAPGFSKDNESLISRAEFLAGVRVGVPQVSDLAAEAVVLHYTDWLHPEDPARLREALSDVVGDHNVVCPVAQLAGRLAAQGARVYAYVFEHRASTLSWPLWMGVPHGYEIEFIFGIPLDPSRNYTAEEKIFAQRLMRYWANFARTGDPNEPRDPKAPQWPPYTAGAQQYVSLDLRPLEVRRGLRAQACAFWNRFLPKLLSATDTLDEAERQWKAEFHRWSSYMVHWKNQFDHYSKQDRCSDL

[3] = molecular target: Sigma non-opioid intracellular receptor 1 (Homo sapiens, UniProt Q99720); assay: Displacement of [3H]-(+)-pentazocine from sigma-1 receptor in human Jurkat cell membranes after 2 hrs by liquid scintillation counting method
Sigma non-opioid intracellular receptor 1, sequence (Q99720 whole entry): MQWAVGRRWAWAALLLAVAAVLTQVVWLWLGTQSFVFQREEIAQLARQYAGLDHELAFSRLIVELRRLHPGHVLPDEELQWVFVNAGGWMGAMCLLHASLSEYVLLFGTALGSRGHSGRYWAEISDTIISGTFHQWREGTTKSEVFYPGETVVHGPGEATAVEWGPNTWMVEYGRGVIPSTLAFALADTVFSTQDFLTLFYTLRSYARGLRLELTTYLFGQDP

[4] = molecular target: T1, 5-hydroxytryptamine receptor 4; assay: Agonist activity at 5-HT4R (unknown origin) expressed in CHO cells assessed as intracellular cAMP accumulation after 15 mins by radio-immunoassay; assay type: functional, cell-based
How it was run: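 Stably transfected CHO cells grown to confluence, serum-starved 4 h, then preincubated 15 min in serum-free medium with 5 mM theophylline, 10 mM pargyline and […] to block endogenous 5-HT1B receptors. 5-HT or test compound added for a further 15 min. Stopped with ice-cold ethanol, 30 min at room temperature, ethanol fraction dried, cAMP quantified by competitive radioimmunoassay.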

[5] = molecular target: T1, 5-hydroxytryptamine receptor 4; assay: Displacement of [3H]-GR113808 from recombinant human 5-HT4BR expressed in membranes after 60 mins
Acetylcholinesterase [6] = molecular target: T2, Acetylcholinesterase; assay: Non-competitive inhibition of human erythrocytes AChE up to 1 uM using varying levels of acetylthiocholine iodide substrate preincubated for 5 mins followed by substrate addition measured at 1 min time interval for 10 mins by Lineweaver-Burk plot analysis
[7] = molecular target: T1, 5-hydroxytryptamine receptor 4; assay: Antagonist activity at 5-HT4R (unknown origin) expressed in CHO cells assessed as reduction in intracellular cAMP accumulation after 15 mins by radio-immunoassay; assay type: functional, cell-based
Mus musculus [8] = assay: Cognition enhancing effect in Swiss mouse assessed as protection against dizocilpine-induced spatial memory impairment by measuring spontaneous alternation performance at 0.1 to 1 mg/kg, ip pretreated for 10 mins followed by dizocilpine treatment and measured after 20 mins by Y-maze test; assay type: functional, organism-based
How it was run: (§1)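 Male Swiss mice, 6 weeks, 32 g, groups of 12e16. Compounds dissolved in 10% DMSO in saline, diluted in saline; vehicle 2% DMSO in saline. Given IP 10 min before dizocilpine 0.15 mg/kg IP, 20 min before Y-maze session (alternation % and arm entries) or passive-avoidance training (footshock 3 s on entering dark compartment; step-through latency).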

Mus musculus [9] = assay: Cognition enhancing effect in Swiss mouse assessed as protection against dizocilpine-induced long term non-spatial memory impairment by measuring increase in step-through latency at 0.1 mg/kg, ip pretreated for 10 mins followed by dizocilpine treatment and measured after 20 mins by passive avoidance test relative to control; assay type: functional; how it was run: as §1

| Structure (SMILES) | inhibition [1] [%] | IC50 (Acetylcholinesterase [2]) [nM] | Ki [3] [nM] | Ki [5] [nM] | also measured |
| --- | --- | --- | --- | --- | --- |
| CCCCN1CCC(CCC(=O)c2cc(Cl)c(N)cc2OC)CC1 | 100 | – | – | – | – |
| O=C(CCC1CCN(CC2CCCCC2)CC1)c1ccc2c(ccn2Cc2ccccc2)c1 | 42 | 133 | – | – | – |
| COc1c(C(=O)CCC2CCN(Cc3ccccc3)CC2)cc(Cl)c2[nH]c([Si](C)(C)C)cc12 | 62 | 275 | – | – | – |
| COc1cc(N)c(Cl)cc1C(=O)CCC1CCN(CC2CCCCC2)CC1 | – | – | 51 | – | Activity [4]: Active |
| COc1cc2c(cc1OC)C(=O)C(CC1CCN(Cc3ccccc3)CC1)C2 (centres undefined) | 10 | – | – | – | – |
| COc1c(C(=O)CCC2CCN(Cc3ccccc3)CC2)cc(Cl)c2[nH]ccc12 | 96 | 20.4 | 5.7 | 150 | – |
| COc1c(C(=O)CCC2CCN(CC3CCCCC3)CC2)cc(Cl)c2c1ccn2C | – | 84.4 | – | – | – |
| O=C(CCC1CCN(Cc2ccccc2)CC1)c1ccc2[nH]ccc2c1 | 90 | 13.3 | 3.3 | 169 | – |
| COc1c(C(=O)CCC2CCN(CC3CCCCC3)CC2)cc(Cl)c2[nH]ccc12 | 100 | 91.4 | 5.1 | 40.9 | inhibition (Acetylcholinesterase [6]): Active; inhibition [7]: Active |
| COc1c(C(=O)CCC2CCN(CC3CCCCC3)CC2)cc(Cl)c2c1ccn2S(=O)(=O)c1ccccc1 | 62 | 559 | – | – | – |
| O=C(CCC1CCN(CC2CCCCC2)CC1)c1cc(Cl)c2[nH]ccc2c1 | 100 | 28.8 | 5.1 | 37.5 | Activity (Mus musculus [8]): inactive; Activity (Mus musculus [9]): 40% |
| O=C(CCC1CCN(CC2CCCCC2)CC1)c1ccc2[nH]ccc2c1 | 100 | 51 | – | 37.5 | – |
| O=C(CCC1CCN(CC2CCCC2)CC1)c1ccc2[nH]ccc2c1 | 100 | 94 | – | 25 | – |
| COc1c(C(=O)CCC2CCN(CC3CCCCC3)CC2)cc(Cl)c2c1ccn2Cc1ccccc1 | – | 261 | – | – | – |
| CCCCN1CCC(CCC(=O)c2ccc3[nH]ccc3c2)CC1 | 97 | 716 | – | 49.6 | – |
| COc1c(C(=O)CCC2CCN(CC3CCCCC3)CC2)ccc2[nH]ccc12 | 100 | 40 | – | 51 | – |
